Activity calls are given as the source filed them. The calls are words filed in the database; no cut-off is given here.
Columns and labels:
ONS [1] = assay: Induction of phenotypic perturbation in human ONS cells assessed as increase in mitochondrial marker at 10 uM after 24 hrs by mitotracker orange staining based assay relative to control; format: functional, cell-based
Procedure, shortened: (§1)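 hONS patient cells (line C1 200 08 0013; 1350/well, DMEM/F12 plus 10% FBS) were given 10 μM compound in 0.6% DMSO, with DMSO as control, for 24 h at 37 °C. MitoTracker Orange CMTMRos (400 nM, 30 min) was applied live before 4% PFA fixation. Anti-α-tubulin and anti-LC3b immunofluorescence plus DAPI followed. High-content imaging used six images/well, with cell segmentation, and each feature was expressed as log2 ratio versus DMSO.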

ONS [2] = assay: Induction of phenotypic perturbation in human ONS cells assessed as increase in LC3b marker at 10 uM after 24 hrs by LC3b staining based assay relative to control; format: functional, cell-based; procedure, shortened: as §1
ONS [3] = assay: Induction of phenotypic perturbation in human ONS cells assessed as decrease in EEA1-associated early endosomes level in at 10 uM after 24 hrs by EEA1 staining based assay relative to control; format: functional, cell-based
Procedure, shortened: (§2)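 hONS cells from Parkinson's disease patient line C1 200 08 0013, 1350 cells/well in DMEM/F12 with 10% FBS, exposed to 10 μM compound (0.6% DMSO; DMSO alone as control) for 24 h at 37 °C, 5% CO2. Live stain with LysoTracker Red DND-99 (100 nM, 1 h), then PFA fixation, anti-EEA1 immunostaining, DAPI and CellMask. Imaged at 20×, six fields/well, per-cell features given as log2 ratio to DMSO.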

ONS [4] = assay: Induction of phenotypic perturbation in human ONS cells assessed as increase in lysosome marker at 10 uM after 24 hrs by lysotrack red DND-99 staining based assay relative to control; format: functional, cell-based; procedure, shortened: as §2
[5] = molecular target: Tubulin alpha (Homo sapiens) (UniProt P0DPH7+P68366+Q71U36+P68363+Q9BQE3+Q6PEY2+A6NHL2+Q9NY65); assay: Induction of phenotypic perturbation in human ONS cells assessed as increase in apha tubulin marker at 10 uM after 24 hrs by alpha tubulin staining based assay relative to control; format: functional, cell-based; procedure, shortened: as §1
ONS [6] = assay: Induction of phenotypic perturbation in human ONS cells assessed as decrease in autophagy markers level in at 10 uM after 24 hrs relative to control; format: functional, cell-based
Procedure, shortened: (§3)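 Patient-derived hONS cells (Parkinson's line C1 200 08 0013), 1350 cells/well in DMEM/F12 + 10% FBS, exposed to 10 μM compound (0.6% DMSO final; DMSO 0.6% as negative control) for 24 h at 37 °C, 5% CO2. Plate 1: MitoTracker Orange 400 nM, fixed, anti-α-tubulin and anti-LC3b. Plate 2: LysoTracker Red 100 nM, anti-EEA1, CellMask. DAPI on all cells.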

ONS [7] = assay: Induction of phenotypic perturbation in human ONS cells assessed as decrease in lysosome marker at 10 uM after 24 hrs by lysotrack red DND-99 staining based assay relative to control; format: functional, cell-based
ONS [8] = assay: Induction of phenotypic perturbation in human ONS cells assessed as increase in EEA1-associated early endosomes level in at 10 uM after 24 hrs by EEA1 staining based assay relative to control; format: functional, cell-based
[9] = Cytotoxicity against human ONS cells derived from parkinsons disease patients assessed as alteration of nuclear parameters at 10 uM; format: cell-based; procedure, shortened: as §3
[10] = Cytotoxicity against human ONS cells derived from parkinsons disease patients assessed as alteration of cellular parameters at 10 uM; format: cell-based; procedure, shortened: as §3

Compound | Activity (ONS [1]) | Activity (ONS [2]) | Activity (ONS [3]) | Activity (ONS [4]) | Activity [5] | Activity (ONS [6]) | also measured
CSc1c(CC(=O)O)[n+](C)cn1C | Active | Active | Active | Active | Active | – | –
N#Cc1cn([C@@H]2O[C@H](CO)[C@@H](O)[C@H]2O)c2nc[nH]c(=O)c12 | Active | Active | Active | Active | Active | – | –
NCCc1c[nH]c2cc(Br)ccc12 | – | – | Active | – | – | Active | –
Nc1ncc2ncn([C@@H]3O[C@H](CO)[C@@H](O)[C@H]3O)c2n1 | – | – | Active | – | – | Active | –
CNc1nc2nccnc2c(=O)n1C | Active | Active | Active | Active | Active | – | –
COC(=O)c1c[nH]c2ncnc(N)c12 | – | – | Active | – | – | – | –
COc1cc2c3c(c(=O)oc2cc1O)NCCS3(=O)=O | – | – | – | – | – | – | Activity (ONS [7]): Active; Activity (ONS [8]): Active
Nc1nc2c(ncn2[C@@H]2O[C@H](CO)[C@@H](O)[C@H]2O)c(=O)[nH]1 | – | – | Active | – | – | Active | –
C[C@@H]1NC(=O)[C@@H](C)C/C=C/[C@H](C)C[C@H](C)OC(=O)C[C@H](c2ccc(O)cc2)NC(=O)[C@@H](Cc2c(Br)[nH]c3ccccc23)N(C)C1=O | – | – | – | – | – | – | Activity [9]: Toxic; Activity [10]: Toxic
Cc1cn([C@H]2C[C@H](O)[C@@H](CO)O2)c(=O)[nH]c1=O | – | – | Active | – | – | Active | –
C/C1=C\[C@H](C)C[C@H](C)OC(=O)C[C@H](c2ccc(O)cc2)NC(=O)[C@@H](Cc2c(Br)[nH]c3ccccc23)N(C)C(=O)[C@H](C)NC(=O)[C@@H](C)C1 [JASPAMIDE] | – | – | – | – | – | – | Activity [9]: Toxic; Activity [10]: Toxic
COC(=O)c1cn([C@@H]2O[C@H](CO)[C@@H](O)[C@H]2O)c2ncnc(N)c12 | – | – | Active | – | – | – | –
COC(=O)c1c[nH]c2cc(Br)ccc12 | – | – | Active | – | – | – | –
NC(=O)c1c[nH]c2cc(Br)ccc12 | Active | Active | Active | Active | Active | Active | –
C/C1=C\[C@H](C)C[C@H](C)OC(=O)C[C@H](c2ccc(O)c(Br)c2)NC(=O)[C@@H](Cc2c(Br)[nH]c3ccccc23)N(C)C(=O)[C@H](C)NC(=O)[C@@H](C)C1 [PIPESTELIDE A] | – | – | – | – | – | – | Activity [9]: Toxic; Activity [10]: Toxic
O=C(NC(=O)c1c[nH]c2cc(Br)ccc12)c1c[nH]c2cc(Br)ccc12 | Active | Active | Active | Active | Active | – | –
NC(=O)c1c[nH]c2ncnc(N)c12 | – | – | Active | – | – | – | –
NC(=O)c1cn([C@@H]2O[C@H](CO)[C@@H](O)[C@H]2O)c2ncnc(N)c12 | – | – | Active | – | – | Active | –
N#Cc1c[nH]c2ncnc(N)c12 | – | – | Active | – | – | – | –
N=C(N)c1c[nH]c2cc(Br)ccc12 | Active | Active | Active | Active | Active | – | –
C=C1C[C@H](C)C(=O)N[C@@H](C)C(=O)N(C)[C@H](Cc2c(Br)[nH]c3ccccc23)C(=O)N[C@@H](c2ccc(O)cc2)CC(=O)O[C@@H](C)C[C@@H](C)C1=O [JASPLAKINOLIDE B] | – | – | – | – | – | – | Activity [9]: Toxic; Activity [10]: Toxic
C/C(=C\[C@H](C)C[C@H](C)O)C[C@H](C)C(=O)N[C@@H](C)C(=O)N(C)[C@H](Cc1c(Br)[nH]c2ccccc12)C(=O)N[C@H](CC(=O)O)c1ccc(O)cc1 [JASPLAKINOLIDE Z1] | Active | Active | Active | Active | Active | – | Activity [9]: Toxic; Activity [10]: Toxic
N#Cc1cn([C@@H]2O[C@H](CO)[C@@H](O)[C@H]2O)c2ncnc(N)c12 | – | – | Active | – | – | Active | –

From ChEMBL document CHEMBL3797170, “A Grand Challenge: Unbiased Phenotypic Function of Metabolites from Jaspis splendens against Parkinson's Disease” (J Nat Prod, 2016)
